Results: ChEMBL document CHEMBL1125131, “Long-acting dihydropyridine calcium antagonists. 4. Synthesis and structure-activity relationships for a series of basic and nonbasic derivatives of 2-[(2-aminoethoxy)methyl]-1,4-dihydropyridine calcium antagonists” (J Med Chem, 1990)

Assays:
Rattus norvegicus = species: Rattus norvegicus; assay: Concentration required to block [Ca2+] induced contraction of K+ depolarized rat aorta by 50%; assay type: functional
[1] = Selectivity index, inhibition of [Ca2+] induced contraction of K+ depolarized rat aorta (IC50) to inhibition of contraction of guinea pig heart (IC25); assay type: functional, Cavia porcellus
Cavia porcellus = species: Cavia porcellus; assay: Negative logarithm of the concentration required to depress contraction in the Langendorff perfused guinea pig heart by 25%; assay type: functional
Canis familiaris [2] = assay: The compound was tested for % decrease in coronary vasodilator activity in anesthetized dogs following intravenous administration; assay type: functional, Canis lupus familiaris
Summary of the method: (§1)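 Anesthetized beagle dogs were catheterized to record blood pressure and left ventricular pressure and to give compound intravenously, as one single dose for duration of action. Coronary blood flow was measured by hydrogen clearance with platinum electrodes in the coronary sinus and femoral artery, and cardiac output by thermodilution. Coronary vascular resistance was derived from these measurements.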

Canis familiaris [3] = species: Canis familiaris; assay: Duration of time taken for the compound for % decrease in coronary vasodilator activity; assay type: functional, Canis lupus familiaris; summary of the method: as §1
Canis familiaris [4] = assay: Percent decrease in coronary vasodilator activity in anesthetized dogs following intravenous administration was determined; assay type: functional, Canis lupus familiaris; summary of the method: as §1
Canis familiaris [5] = species: Canis familiaris; assay: Duration of time taken for percent decrease in coronary vasodilator activity; assay type: functional, Canis lupus familiaris; summary of the method: as §1
[6] = Volume of distribution in dog after intravenous administration; assay type: ADME, organism-based, Canis lupus familiaris; settings: in vivo, read-out: Volume of distribution
[7] = Plasma clearance in dogs after intravenous administration; assay type: ADME, organism-based, Canis lupus familiaris; settings: dog
[8] = Plasma half-life in dog after intravenous administration; assay type: ADME, organism-based, Canis lupus familiaris

Row | IC50 (Rattus norvegicus) [nM] | Vd [6] [L/kg] | clearance [7] [mL/min/kg] | half-life [8] [min] | SMILES | Selectivity index [1] | pIC25 (Cavia porcellus) | Decrease (Canis familiaris [2]) [%] | Duration of action (Canis familiaris [3]) [min] | Decrease (Canis familiaris [4]) [%] | Duration of action (Canis familiaris [5]) [min]
1 | 15.8 |  |  |  | CCO/C(O)=C1\C(COCCNC(=O)c2cccnc2)=NC(C)=C(C(=O)OC)C1c1ccccc1Cl (stereo not given) | 1.6 | 7.6 |  |  |  | 
2 | 25.1 |  |  |  | CCO/C(O)=C1\C(COCCN(C)/C(=N/C)NC#N)=NC(C)=C(C(=O)OC)C1c1ccccc1Cl (stereo not given) | 10 | 6.6 |  |  |  | 
3 | 100 |  |  |  | CCO/C(O)=C1\C(COCCNCC(=O)NCCN)=NC(C)=C(C(=O)OC)C1c1ccccc1Cl (stereo not given) | 1 | 7 |  |  |  | 
4 | 50.1 |  |  |  | CCO/C(O)=C1\C(COCC/N=C(\NC#N)NCCN(C)C)=NC(C)=C(C(=O)OC)C1c1ccccc1Cl (stereo not given) | 3 | 6.8 |  |  |  | 
5 | 39.8 |  |  |  | CCO/C(O)=C1\C(COCCNC(=O)c2cnccn2)=NC(C)=C(C(=O)OC)C1c1ccccc1Cl (stereo not given) | 0.8 | 7.5 |  |  |  | 
6 | 7.94 |  |  |  | CCO/C(O)=C1\C(COCCNS(N)(=O)=O)=NC(C)=C(C(=O)OC)C1c1ccccc1Cl (stereo not given) | 10 | 7.1 |  |  |  | 
7 | 6.31 |  |  |  | CCO/C(O)=C1\C(COCCNC(=O)c2ccc(O)nc2)=NC(C)=C(C(=O)OC)C1c1ccccc1Cl (stereo not given) | 16 | 7 |  |  |  | 
8 | 15.8 |  |  |  | CCO/C(O)=C1\C(COCCNC(C)=O)=NC(C)=C(C(=O)OC)C1c1ccccc1Cl (stereo not given) | 1.6 | 7.6 |  |  |  | 
9 | 25.1 |  |  |  | CCO/C(O)=C1\C(COCCNCC(=O)NC)=NC(C)=C(C(=O)OC)C1c1ccccc1Cl (stereo not given) | 5 | 6.9 |  |  |  | 
10 | 5.01 |  |  |  | CCO/C(O)=C1\C(COCCNCC(=O)NCCOC)=NC(C)=C(C(=O)OC)C1c1ccccc1Cl (stereo not given) | 6 | 7.5 |  |  |  | 
11 | 3.16 |  |  |  | CCO/C(O)=C1\C(COCCNC(C)(C)C(N)=O)=NC(C)=C(C(=O)OC)C1c1ccccc1Cl (stereo not given) | 8 | 7.6 | 85 | 210 |  | 
12 | 10 |  |  |  | CCOC(=O)CNC(=O)NCCOCC1=C(C(=O)OCC)C(c2ccccc2Cl)/C(=C(\O)OC)C(C)=N1 (stereo not given) | 10 | 7 | 61 | 15 |  | 
13 | 158 |  |  |  | CCO/C(O)=C1\C(COCCNC(=O)Nc2ccnc(O)n2)=NC(C)=C(C(=O)OC)C1c1ccccc1Cl (stereo not given) | 0.1 | 7.7 |  |  |  | 
14 | 50.1 |  |  |  | CCO/C(O)=C1\C(COCCNC(=O)NCCN)=NC(C)=C(C(=O)OC)C1c1ccccc1Cl.O=C(O)/C=C\C(=O)O (stereo not given) | 1.6 | 7.1 |  |  |  | 
15 | 10 |  |  |  | CCO/C(O)=C1\C(COCCNC(C)C(N)=O)=NC(C)=C(C(=O)OC)C1c1ccccc1Cl (stereo not given) | 6 | 7.2 | 73 | 150 |  | 
16 | 20 |  |  |  | CCO/C(O)=C1\C(COCCN(C)C(=O)NC)=NC(C)=C(C(=O)OC)C1c1ccccc1Cl (stereo not given) | 5 | 7 |  |  | 68 | 15
17 | 3.16 |  |  |  | CCO/C(O)=C1\C(COCCNC(=O)NC)=NC(C)=C(C(=O)OC)C1c1ccccc1Cl (stereo not given) | 13 | 7.6 |  |  |  | 
18 | 63.1 |  |  |  | CCO/C(O)=C1\C(COCCN(CC(N)=O)CC(N)=O)=NC(C)=C(C(=O)OC)C1c1ccccc1Cl (stereo not given) | 16 | 6 |  |  |  | 
19 | 15.8 |  |  |  | CCO/C(O)=C1\C(COCCNC(=O)NCCN2CCNC2=O)=NC(C)=C(C(=O)OC)C1c1ccccc1Cl (stereo not given) | 40 | 6.2 |  |  |  | 
20 | 6.31 |  |  |  | CCO/C(O)=C1\C(COCC/N=C(/NC)NC#N)=NC(C)=C(C(=O)OC)C1c1ccccc1Cl (stereo not given) | 5 | 7.5 |  |  |  | 
21 | 3.98 | 3 | 7 | 282 | CCO/C(O)=C1\C(COCCNCC(N)=O)=NC(C)=C(C(=O)OC)C1c1ccccc1Cl (stereo not given) | 20 | 7.1 | 88 | >300 |  | 
22 | 20 |  |  |  | CCO/C(O)=C1\C(COCCNC(=O)NCC(N)=O)=NC(C)=C(C(=O)OC)C1c1ccccc1Cl (stereo not given) | 20 | 6.4 |  |  |  | 
23 | 25.1 |  |  |  | CCO/C(O)=C1\C(COCCN(C)S(N)(=O)=O)=NC(C)=C(C(=O)OC)C1c1ccccc1Cl (stereo not given) | 8 | 6.7 |  |  |  | 
24 |  |  |  |  | COC(=O)C1=C(C)NC(C)=C(C(=O)OC)C1c1ccccc1[N+](=O)[O-] [NIFEDIPINE] |  | 7.5 | 77 | 36 |  | 
